According to ChEMBL document CHEMBL3044760, “Synthesis and insecticidal activity of heptafluoroisopropyl-containing benzoylphenylurea structures” (2010):
Active and inactive are the calls of the source. The calls are words filed in the database; no cut-off is given here.

Columns and labels:
Bemisia tabaci [1] = assay: Insecticidal activity against Bemisia tabaci (sweet potato whitefly) nymphs assessed as suppression of larval pupation at 0.3 mg of ai/ha; type: functional, organism-based
Spodoptera littoralis [2] = assay: Insecticidal activity against Spodoptera littoralis worm third-instar larvae grown on compound pre-treated caster bean leaves assessed as larval weight gain at 0.5 mg of ai/L as Rimon EC formulation measured 8 days post compound treatment relative to untreated control; type: functional
Spodoptera littoralis [3] = assay: Insecticidal activity against Spodoptera littoralis worm third-instar larvae grown on compound pre-treated caster bean leaves assessed as larval mortality at 0.5 mg of ai/L as Rimon EC formulation measured 8 days post compound treatment; type: functional
Method in brief: (§1)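 Castor bean leaves treated at 0.25 or 0.5 mg ai/L formulation and fed to S. littoralis third instars (11 ± 1 mg) for 4 days, then moved to untreated leaves for 4 more days. Larval mortality scored at day 4 and day 8.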

Spodoptera littoralis [4] = assay: Insecticidal activity against Spodoptera littoralis worm third-instar larvae grown on compound pre-treated caster bean leaves assessed as larval mortality at 0.5 mg of ai/L as Rimon EC formulation measured 4 days post compound treatment; type: functional; method in brief: as §1
Mythimna separata [5] = assay: Insecticidal activity against Mythimna separata (Oriental armyworm) second-instar larvae reared on compound pre-treated corn disks assessed as larval mortality at 0.125 mg/L measured 7 days post compound treatment by leaf-dip method; type: functional
Method in brief: (§2)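 Leaf-dip: corn disks dipped 5 s in test solution, air-dried on filter paper, set on agar in 7 cm Petri dishes, with water-dipped disks as controls. Ten second-instar larvae per disk; dishes sealed with ventilated lids and stored inverted. Mortality scored at 7 days and corrected by Abbott's formula when needed. Diflubenzuron run under the same conditions.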

Mythimna separata [6] = assay: Insecticidal activity against Mythimna separata (Oriental armyworm) second-instar larvae reared on compound pre-treated corn disks assessed as larval mortality at 0.25 mg/L measured 7 days post compound treatment by leaf-dip method; type: functional; method in brief: as §2
Mythimna separata [7] = assay: Insecticidal activity against Mythimna separata (Oriental armyworm) second-instar larvae reared on compound pre-treated corn disks assessed as larval mortality at 15.625 mg/L measured 7 days post compound treatment by leaf-dip method; type: functional; method in brief: as §2
Mythimna separata [8] = assay: Insecticidal activity against Mythimna separata (Oriental armyworm) second-instar larvae reared on compound pre-treated corn disks assessed as larval mortality at 31.25 mg/L measured 7 days post compound treatment by leaf-dip method; type: functional; method in brief: as §2
Mythimna separata [9] = assay: Insecticidal activity against Mythimna separata (Oriental armyworm) second-instar larvae reared on compound pre-treated corn disks assessed as larval mortality at 62.5 mg/L measured 7 days post compound treatment by leaf-dip method; type: functional; method in brief: as §2
Mythimna separata [10] = assay: Insecticidal activity against Mythimna separata (Oriental armyworm) second-instar larvae reared on compound pre-treated corn disks assessed as larval mortality at 10 mg/L measured 7 days post compound treatment by leaf-dip method; type: functional; method in brief: as §2
Mythimna separata [11] = assay: Insecticidal activity against Mythimna separata (Oriental armyworm) second-instar larvae reared on compound pre-treated corn disks assessed as larval mortality at 5 mg/L measured 7 days post compound treatment by leaf-dip method; type: functional; method in brief: as §2
Mythimna separata [12] = assay: Insecticidal activity against Mythimna separata (Oriental armyworm) second-instar larvae reared on compound pre-treated corn disks assessed as larval mortality at 12.5 mg/L measured 7 days post compound treatment by leaf-dip method; type: functional; method in brief: as §2
Bemisia tabaci [13] = assay: Insecticidal activity against Bemisia tabaci (sweet potato whitefly) nymphs assessed as effect on larval pupation; type: functional, organism-based
Spodoptera littoralis [14] = assay: Insecticidal activity against Spodoptera littoralis worm third-instar larvae grown on compound pre-treated caster bean leaves assessed as larval weight gain at 0.5 mg of ai/L measured 8 days post compound treatment relative to untreated control; type: functional
Spodoptera littoralis [15] = assay: Insecticidal activity against Spodoptera littoralis worm third-instar larvae grown on compound pre-treated caster bean leaves assessed as larval weight gain at 0.25 mg of ai/L measured 8 days post compound treatment relative to untreated control; type: functional
Spodoptera littoralis [16] = assay: Insecticidal activity against Spodoptera littoralis worm third-instar larvae grown on compound pre-treated caster bean leaves assessed as larval mortality at 0.5 mg of ai/L measured 8 days post compound treatment; type: functional; method in brief: as §1
Spodoptera littoralis [17] = assay: Insecticidal activity against Spodoptera littoralis worm third-instar larvae grown on compound pre-treated caster bean leaves assessed as larval mortality at 0.25 mg of ai/L measured 8 days post compound treatment; type: functional; method in brief: as §1
Spodoptera littoralis [18] = assay: Insecticidal activity against Spodoptera littoralis worm third-instar larvae grown on compound pre-treated caster bean leaves assessed as larval mortality at 0.5 mg of ai/L measured 4 days post compound treatment; type: functional; method in brief: as §1
Spodoptera littoralis [19] = assay: Insecticidal activity against Spodoptera littoralis worm third-instar larvae grown on compound pre-treated caster bean leaves assessed as larval mortality at 0.25 mg of ai/L measured 4 days post compound treatment; type: functional; method in brief: as §1
Plutella xylostella = assay: Insecticidal activity against Plutella xylostella (diamondback moth) […] using 5% compound EC formulation at 37.5 g of ai/ha measured after 7 days field trial; type: functional
Pieris rapae = assay: Insecticidal activity against imported cabbage worm measured 7 days after application of compound at 2000 diluent 5% EC; type: functional, organism-based
Cnaphalocrocis medinalis = assay: Insecticidal activity against rice leaf roller third-instar larvae using 5% compound EC formulation at 25 g of ai/ha measured after 10 days field plot trial; type: functional, organism-based
Mythimna separata [20] = assay: Insecticidal activity against Mythimna separata (Oriental armyworm) second-instar larvae reared on compound pre-treated corn disks assessed as larval mortality at 50 mg/L measured 7 days post compound treatment by leaf-dip method; type: functional; method in brief: as §2

SMILES: O=C(NC(=O)c1c(F)cccc1F)Nc1ccc(OC(F)(F)C(F)OC(F)(F)F)c(Cl)c1 (stereo unspecified) [NOVALURON]
- Activity (Bemisia tabaci [1]): Active
- Activity (Spodoptera littoralis [2]): 44%
- mortality (Spodoptera littoralis [3]): 78%
- mortality (Spodoptera littoralis [4]): 6%

SMILES: O=C(NC(=O)c1c(F)cccc1F)Nc1c(F)cc(C(F)(C(F)(F)F)C(F)(F)F)cc1F
- mortality at 0.125 µg/mL (Mythimna separata [5]): 62.7%
- mortality at 0.25 µg/mL (Mythimna separata [6]): 100%

SMILES: O=C(NC(=O)c1c(F)cccc1F)Nc1ccc(Cl)cc1 [DIFLUBENZURON]
- mortality at 0.125 µg/mL (Mythimna separata [5]): 69.5%
- mortality at 0.25 µg/mL (Mythimna separata [6]): 100%

SMILES: Cc1cc(C(F)(C(F)(F)F)C(F)(F)F)ccc1NC(=O)NC(=O)c1c(F)cccc1F
- mortality at 15.625 µg/mL (Mythimna separata [7]): 56.6%
- mortality at 31.25 µg/mL (Mythimna separata [8]): 100%

SMILES: Cc1ccc(NC(=O)NC(=O)c2c(F)cccc2F)c(C(F)(C(F)(F)F)C(F)(F)F)c1
- mortality at 62.5 µg/mL (Mythimna separata [9]): 100%
- mortality at 31.25 µg/mL (Mythimna separata [8]): 93.3%

SMILES: O=C(NC(=O)c1c(F)cccc1F)Nc1ccc(Br)cc1C(F)(C(F)(F)F)C(F)(F)F
- mortality at 15.625 µg/mL (Mythimna separata [7]): 56.6%
- mortality at 31.25 µg/mL (Mythimna separata [8]): 100%

SMILES: O=C(NC(=O)c1ccccc1Cl)Nc1ccc(C(F)(C(F)(F)F)C(F)(F)F)cc1
- mortality at 10 µg/mL (Mythimna separata [10]): 100%
- mortality at 5 µg/mL (Mythimna separata [11]): 66.9%

SMILES: O=C(NC(=O)c1c(F)cccc1F)Nc1ccc(C(F)(C(F)(F)F)C(F)(F)F)c(Br)c1
- mortality at 15.625 µg/mL (Mythimna separata [7]): 46.6%
- mortality at 31.25 µg/mL (Mythimna separata [8]): 100%

SMILES: O=C(NC(=O)c1c(F)cccc1F)Nc1ccc(C(F)(C(F)(F)F)C(F)(F)F)cc1
- mortality at 15.625 µg/mL (Mythimna separata [7]): 43.3%
- mortality at 31.25 µg/mL (Mythimna separata [8]): 100%

SMILES: O=C(NC(=O)c1c(F)cccc1F)Nc1ccc(C(F)(C(F)(F)F)C(F)(F)F)cc1Cl
- mortality at 15.625 µg/mL (Mythimna separata [7]): 20%
- mortality at 31.25 µg/mL (Mythimna separata [8]): 100%

SMILES: O=C(NC(=O)c1c(F)cccc1F)Nc1ccc(C(F)(C(F)(F)F)C(F)(F)F)cc1F
- mortality at 0.125 µg/mL (Mythimna separata [5]): 63.3%
- mortality at 0.25 µg/mL (Mythimna separata [6]): 100%

SMILES: O=C(NC(=O)c1ccccc1)Nc1ccc(C(F)(C(F)(F)F)C(F)(F)F)cc1
- mortality at 10 µg/mL (Mythimna separata [10]): 68.1%
- mortality at 12.5 µg/mL (Mythimna separata [12]): 100%
- Activity (Bemisia tabaci [13]): inactive
- Activity (Spodoptera littoralis [14]): 94%
- Activity (Spodoptera littoralis [15]): 69%
- mortality (Spodoptera littoralis [16]): 22%
- mortality (Spodoptera littoralis [17]): 14%
- mortality (Spodoptera littoralis [18]): 18%
- mortality (Spodoptera littoralis [19]): 8%

SMILES: Cc1cc(C(F)(C(F)(F)F)C(F)(F)F)cc(C)c1NC(=O)NC(=O)c1c(F)cccc1F
- mortality at 0.125 µg/mL (Mythimna separata [5]): 50%
- mortality at 0.25 µg/mL (Mythimna separata [6]): 80%
- Activity (Plutella xylostella): >92%
- Activity (Bemisia tabaci [13]): inactive
- Activity (Spodoptera littoralis [14]): 31%
- Activity (Spodoptera littoralis [15]): 45%
- mortality (Spodoptera littoralis [16]): 78%
- mortality (Spodoptera littoralis [17]): 36%
- Activity (Pieris rapae): Active
- Activity (Cnaphalocrocis medinalis): Active
- mortality (Spodoptera littoralis [18]): 18%
- mortality (Spodoptera littoralis [19]): 8%

SMILES: Cc1cc(C(F)(C(F)(F)F)C(F)(F)F)cc(C)c1NC(=O)NC(=O)c1ccccc1Cl
- mortality at 10 µg/mL (Mythimna separata [10]): 69.1%
- mortality at 50 µg/mL (Mythimna separata [20]): 100%

SMILES: O=C(NC(=O)c1c(F)cccc1F)Nc1ccc(C(F)(C(F)(F)F)C(F)(F)F)c(Cl)c1
- mortality at 15.625 µg/mL (Mythimna separata [7]): 86.6%
- mortality at 31.25 µg/mL (Mythimna separata [8]): 100%

SMILES: COc1ccc(NC(=O)NC(=O)c2c(F)cccc2F)c(C(F)(C(F)(F)F)C(F)(F)F)c1
- mortality at 62.5 µg/mL (Mythimna separata [9]): 100%
- mortality at 31.25 µg/mL (Mythimna separata [8]): 86.6%
